{
  "source": "paper PMC5079820",
  "about": "(Bioorganic & medicinal chemistry, 2016)",
  "key": {"MDA-MB-231 cells": {"test_system": "MDA-MB-231 cells", "test": "Lactate dehydrogenase", "assay_type": "cell-based", "details": "MDA-MB-231, effective anticancer concentrations, 24 h", "summary_of_the_method": "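MDA-MB-231 cells were seeded at 3 × 10^4 cells/well and allowed to attach, then exposed to test compound in medium with 5% FBS for 24 h at 37 °C, 5% CO2. Controls: Triton X-100 wells (maximum release) and […], in triplicate. Supernatant was incubated with NAD+/lactic acid/INT/diaphorase for 30 min at rt, and A490 was read. % cytotoxicity was calculated relative to spontaneous and maximum release.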"}, "IGF1R": {"target": "IGF1R (Homo sapiens, UniProt P08069)", "sequence (P08069 31-1367)": "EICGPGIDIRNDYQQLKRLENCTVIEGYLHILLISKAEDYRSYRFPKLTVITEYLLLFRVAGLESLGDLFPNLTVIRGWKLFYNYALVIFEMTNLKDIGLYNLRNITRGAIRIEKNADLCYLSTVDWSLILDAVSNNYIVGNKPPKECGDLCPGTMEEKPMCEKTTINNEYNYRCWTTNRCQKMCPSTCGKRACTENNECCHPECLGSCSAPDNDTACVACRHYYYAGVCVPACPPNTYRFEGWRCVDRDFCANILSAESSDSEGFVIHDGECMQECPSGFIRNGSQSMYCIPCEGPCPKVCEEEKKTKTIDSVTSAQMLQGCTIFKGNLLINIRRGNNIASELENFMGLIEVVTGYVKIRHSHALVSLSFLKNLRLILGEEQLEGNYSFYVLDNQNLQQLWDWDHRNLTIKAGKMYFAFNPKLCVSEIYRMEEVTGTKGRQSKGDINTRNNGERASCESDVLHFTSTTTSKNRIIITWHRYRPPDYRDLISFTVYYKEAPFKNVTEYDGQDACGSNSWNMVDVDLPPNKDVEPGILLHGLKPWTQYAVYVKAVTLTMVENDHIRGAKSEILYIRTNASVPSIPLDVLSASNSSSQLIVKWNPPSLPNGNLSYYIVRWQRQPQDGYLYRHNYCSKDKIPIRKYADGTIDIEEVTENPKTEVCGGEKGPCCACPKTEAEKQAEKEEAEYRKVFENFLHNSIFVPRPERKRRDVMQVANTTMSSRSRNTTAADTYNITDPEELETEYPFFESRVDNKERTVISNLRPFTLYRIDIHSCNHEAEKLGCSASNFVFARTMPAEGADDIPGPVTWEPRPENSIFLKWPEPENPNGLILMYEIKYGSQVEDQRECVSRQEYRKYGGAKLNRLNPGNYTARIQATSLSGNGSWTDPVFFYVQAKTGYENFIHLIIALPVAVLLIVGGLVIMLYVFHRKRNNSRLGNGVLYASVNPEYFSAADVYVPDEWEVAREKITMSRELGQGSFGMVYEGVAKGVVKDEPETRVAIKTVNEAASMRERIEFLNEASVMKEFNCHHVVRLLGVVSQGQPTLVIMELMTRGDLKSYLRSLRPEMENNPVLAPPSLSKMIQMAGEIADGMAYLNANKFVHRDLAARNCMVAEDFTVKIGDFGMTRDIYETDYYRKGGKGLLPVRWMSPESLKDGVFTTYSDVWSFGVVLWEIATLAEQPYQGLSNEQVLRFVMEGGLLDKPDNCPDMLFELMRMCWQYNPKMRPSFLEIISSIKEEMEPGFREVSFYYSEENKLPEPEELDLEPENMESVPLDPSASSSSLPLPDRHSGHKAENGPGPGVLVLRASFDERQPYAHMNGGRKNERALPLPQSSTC", "test": "SelectScreen kinase profiling, IGF1R", "assay_type": "biochemical", "details": "read-out: Mean % inhibition at 10 μM, IGF1R, 10 μM", "summary_of_the_method": "(§1)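 Test compound was screened at a single 10 μM concentration through an outsourced kinase selectivity panel (SelectScreen). Percent inhibition of each kinase was determined by time-resolved FRET assay.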"}, "[1]": {"test_system": "MCF-10A mammary epithelial cells", "test": "Cytotoxicity assay", "assay_type": "cell-based", "details": "24 h, MTT"}, "ABL1": {"target": "ABL1 (Homo sapiens, UniProt P00519)", "sequence (P00519 whole entry)": "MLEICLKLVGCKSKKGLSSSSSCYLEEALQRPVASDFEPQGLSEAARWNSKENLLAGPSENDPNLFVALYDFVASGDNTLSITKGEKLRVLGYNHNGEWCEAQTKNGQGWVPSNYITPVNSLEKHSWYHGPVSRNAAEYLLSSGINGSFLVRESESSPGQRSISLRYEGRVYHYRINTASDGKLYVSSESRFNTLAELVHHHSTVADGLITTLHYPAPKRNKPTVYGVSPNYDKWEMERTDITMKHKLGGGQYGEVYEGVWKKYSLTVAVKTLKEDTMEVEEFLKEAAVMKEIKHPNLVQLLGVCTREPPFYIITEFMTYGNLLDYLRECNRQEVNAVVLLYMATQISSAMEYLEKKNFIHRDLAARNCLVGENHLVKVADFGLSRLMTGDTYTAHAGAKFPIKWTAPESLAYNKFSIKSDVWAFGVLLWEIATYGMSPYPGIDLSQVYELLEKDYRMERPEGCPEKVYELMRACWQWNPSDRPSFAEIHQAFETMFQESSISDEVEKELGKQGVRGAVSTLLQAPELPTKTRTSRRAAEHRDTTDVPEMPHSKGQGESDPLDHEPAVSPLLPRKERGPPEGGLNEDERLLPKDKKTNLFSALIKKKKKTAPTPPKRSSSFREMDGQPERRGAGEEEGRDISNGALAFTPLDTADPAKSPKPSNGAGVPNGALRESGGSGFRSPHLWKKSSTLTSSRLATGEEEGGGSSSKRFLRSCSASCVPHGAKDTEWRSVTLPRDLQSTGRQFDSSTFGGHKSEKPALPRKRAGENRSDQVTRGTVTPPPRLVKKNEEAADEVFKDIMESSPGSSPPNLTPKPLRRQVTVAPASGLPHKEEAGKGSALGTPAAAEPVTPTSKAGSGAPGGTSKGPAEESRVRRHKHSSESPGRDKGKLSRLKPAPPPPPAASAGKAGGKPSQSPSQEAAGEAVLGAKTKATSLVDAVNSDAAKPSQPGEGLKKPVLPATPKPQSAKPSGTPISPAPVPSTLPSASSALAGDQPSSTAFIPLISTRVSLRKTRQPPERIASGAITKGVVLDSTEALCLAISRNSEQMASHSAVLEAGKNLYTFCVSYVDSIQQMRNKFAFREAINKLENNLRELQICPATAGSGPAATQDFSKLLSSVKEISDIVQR", "test": "SelectScreen kinase profiling, ABL1", "assay_type": "biochemical", "details": "read-out: Mean % inhibition at 10 μM, ABL1, 10 μM", "summary_of_the_method": "as §1"}, "[2]": {"test_system": "p-c-Met in MDA-MB-231/GFP tumors", "test": "Western blot of p-c-Met in excised xenograft tumors", "assay_type": "in vivo, athymic nude mice", "details": "10 mg/kg i.p., 3X/week, vs vehicle-treated control", "summary_of_the_method": "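Xenografts were MDA-MB-231/GFP cells in the mammary fat pad of female athymic nude mice, 5 per group. Test compound (i.p., 10 mg/kg, 3×/week) or vehicle (DMSO stock diluted in PBS/0.1% Tween 80) was given. At termination, tumors were excised, snap-frozen, homogenized and lysed. Lysates were immunoblotted for p-c-Met: SDS gels, PVDF, 5% BSA/TBST block, primary antibodies overnight at 4 °C, HRP secondaries, chemiluminescence.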"}, "[3]": {"test_system": "MDA-MB-231/GFP tumor cells", "test": "Breast cancer xenograft in athymic nude mice", "assay_type": "in vivo", "details": "10 mg/kg i.p., 3X/week, throughout the study", "summary_of_the_method": "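Female athymic nude mice (5–6 weeks old) received 1 × 10^6 MDA-MB-231/GFP cells in RPMI-1640 into the mammary fat pad. At about 50 mm3 (day 10), mice were randomized, 5 per group. Test compound was dissolved as a DMSO stock, diluted in sterile PBS with 0.1% Tween 80, and given i.p. at 10 mg/kg three times weekly. Controls got the same vehicle volume. Body weight was monitored regularly.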"}, "[4]": {"test_system": "p-Akt, p-mTOR, p-FAK, paxillin, p-MAPK in MDA-MB-231 cells", "test": "Western blot of c-Met downstream effectors in cells", "assay_type": "cell-based, human", "details": "MDA-MB-231, Western blot", "summary_of_the_method": "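MDA-MB-231 cells were seeded at 5 × 10^5 per 100 mm dish, attached overnight, then treated with test compound or DMSO vehicle for 72 h in serum-reduced medium with 10 ng/ml HGF. Lysates (30 μg) were run on Tris/glycine/SDS gels and transferred to PVDF. Blots were blocked 2 h in 5% BSA/TBST, probed with primary antibodies overnight at 4 °C and HRP secondaries 1 h at rt, and detected by chemiluminescence.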"}, "ERBB2 (HER2)": {"target": "ERBB2 (HER2) (Homo sapiens, UniProt P04626)", "sequence (P04626 23-1255)": "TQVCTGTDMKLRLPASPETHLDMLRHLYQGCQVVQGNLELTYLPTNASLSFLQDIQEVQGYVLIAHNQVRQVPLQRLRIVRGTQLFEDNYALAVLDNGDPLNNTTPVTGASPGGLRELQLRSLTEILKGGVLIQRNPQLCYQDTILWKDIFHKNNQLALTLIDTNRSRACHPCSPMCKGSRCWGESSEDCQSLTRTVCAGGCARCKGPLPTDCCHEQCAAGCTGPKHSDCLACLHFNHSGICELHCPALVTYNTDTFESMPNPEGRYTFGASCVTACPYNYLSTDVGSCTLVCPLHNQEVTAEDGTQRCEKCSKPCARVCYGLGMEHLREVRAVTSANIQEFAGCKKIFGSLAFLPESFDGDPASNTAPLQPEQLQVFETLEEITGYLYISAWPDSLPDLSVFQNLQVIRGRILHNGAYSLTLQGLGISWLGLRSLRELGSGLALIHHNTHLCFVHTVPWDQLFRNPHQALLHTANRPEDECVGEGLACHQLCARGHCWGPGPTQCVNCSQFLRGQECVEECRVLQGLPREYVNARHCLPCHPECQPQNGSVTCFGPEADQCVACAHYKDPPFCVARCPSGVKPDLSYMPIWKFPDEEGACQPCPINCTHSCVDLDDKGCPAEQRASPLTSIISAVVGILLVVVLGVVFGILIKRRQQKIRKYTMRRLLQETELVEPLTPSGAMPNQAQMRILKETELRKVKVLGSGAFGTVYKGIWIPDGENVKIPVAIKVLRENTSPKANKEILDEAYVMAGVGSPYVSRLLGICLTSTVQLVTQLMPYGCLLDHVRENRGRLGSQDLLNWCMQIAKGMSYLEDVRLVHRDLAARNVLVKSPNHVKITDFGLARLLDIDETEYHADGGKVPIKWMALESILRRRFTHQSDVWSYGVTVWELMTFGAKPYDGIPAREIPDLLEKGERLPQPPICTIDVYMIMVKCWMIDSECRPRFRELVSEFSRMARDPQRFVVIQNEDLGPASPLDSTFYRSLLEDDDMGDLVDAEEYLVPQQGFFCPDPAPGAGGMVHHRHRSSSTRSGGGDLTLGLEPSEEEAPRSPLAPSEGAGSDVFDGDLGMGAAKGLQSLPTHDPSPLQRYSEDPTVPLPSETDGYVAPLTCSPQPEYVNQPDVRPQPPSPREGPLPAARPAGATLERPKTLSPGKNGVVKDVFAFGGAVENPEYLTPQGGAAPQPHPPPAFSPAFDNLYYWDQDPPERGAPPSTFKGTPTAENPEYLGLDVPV", "test": "SelectScreen kinase profiling, HER2", "assay_type": "biochemical", "details": "read-out: Mean % inhibition at 10 μM, ERBB2 (HER2), 10 μM", "summary_of_the_method": "as §1"}, "MST1R (RON)": {"target": "MST1R (RON) (Homo sapiens, UniProt Q04912)", "sequence (Q04912 25-1400)": "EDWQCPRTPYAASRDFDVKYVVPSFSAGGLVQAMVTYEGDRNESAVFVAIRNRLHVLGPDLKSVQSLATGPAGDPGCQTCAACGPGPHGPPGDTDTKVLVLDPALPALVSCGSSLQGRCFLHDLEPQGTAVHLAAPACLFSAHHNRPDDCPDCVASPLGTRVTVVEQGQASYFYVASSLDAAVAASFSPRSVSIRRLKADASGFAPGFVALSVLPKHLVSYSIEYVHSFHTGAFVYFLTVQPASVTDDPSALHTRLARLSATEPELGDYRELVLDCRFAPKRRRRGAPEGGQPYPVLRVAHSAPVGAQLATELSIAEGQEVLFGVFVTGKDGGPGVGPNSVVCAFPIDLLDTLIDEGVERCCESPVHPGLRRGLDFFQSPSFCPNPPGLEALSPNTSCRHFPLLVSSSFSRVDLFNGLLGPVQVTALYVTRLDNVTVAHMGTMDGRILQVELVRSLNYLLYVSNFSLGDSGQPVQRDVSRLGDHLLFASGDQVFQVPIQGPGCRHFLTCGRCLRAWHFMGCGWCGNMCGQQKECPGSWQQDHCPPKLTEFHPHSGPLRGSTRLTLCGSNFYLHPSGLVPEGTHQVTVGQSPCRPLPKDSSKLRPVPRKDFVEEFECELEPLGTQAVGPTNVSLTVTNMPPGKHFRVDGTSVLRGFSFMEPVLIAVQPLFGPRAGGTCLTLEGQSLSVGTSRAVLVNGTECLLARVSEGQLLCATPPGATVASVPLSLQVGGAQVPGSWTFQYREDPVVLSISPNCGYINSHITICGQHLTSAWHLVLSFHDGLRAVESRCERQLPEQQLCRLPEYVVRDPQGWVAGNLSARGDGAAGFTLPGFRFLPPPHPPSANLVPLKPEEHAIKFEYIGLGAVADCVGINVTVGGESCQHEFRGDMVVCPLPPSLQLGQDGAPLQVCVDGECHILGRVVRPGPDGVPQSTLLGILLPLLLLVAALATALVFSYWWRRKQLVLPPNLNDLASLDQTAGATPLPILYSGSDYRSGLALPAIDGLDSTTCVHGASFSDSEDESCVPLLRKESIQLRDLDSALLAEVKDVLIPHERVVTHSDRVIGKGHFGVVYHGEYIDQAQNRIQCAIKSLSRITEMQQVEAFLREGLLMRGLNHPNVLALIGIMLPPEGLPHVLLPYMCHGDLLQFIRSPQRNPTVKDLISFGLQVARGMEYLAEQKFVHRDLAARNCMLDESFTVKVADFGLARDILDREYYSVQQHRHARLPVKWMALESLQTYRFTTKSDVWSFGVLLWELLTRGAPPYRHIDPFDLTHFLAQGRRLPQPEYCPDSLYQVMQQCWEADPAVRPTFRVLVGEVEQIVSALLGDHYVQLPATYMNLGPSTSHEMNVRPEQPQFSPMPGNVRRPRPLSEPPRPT", "test": "SelectScreen kinase profiling, MST1R", "assay_type": "biochemical", "details": "read-out: Mean % inhibition at 10 μM, MST1R (RON), 10 μM", "summary_of_the_method": "as §1"}, "[5]": {"test_system": "c-Met phosphorylation in MDA-MB-231 cells", "test": "Western blot of c-Met phosphorylation in cells", "assay_type": "cell-based, human", "details": "MDA-MB-231, Western blot, 72 h"}},
  "data": [
    {"compound": "C/C1=C\\[C@H](OC(=O)Nc2cc(C(F)(F)F)cc(C(F)(F)F)c2)C[C@](C)(O)/C=C/[C@H](C(C)C)CC/C(C)=C/CC1", "note": "[Compound 20, 6-O-[(N-(3,5-bis-(trifluoromethyl)phenyl)carbamoyl)]-(1S,2E,4S,7E,11E)-2,7,11-cembratriene-4,6-diol]", "values": [
      {"measurement": "LDH release (necrosis marker)", "setting": "MDA-MB-231 cells", "value": "minimal"},
      {"measurement": "inhibition at 10 µM", "setting": "IGF1R", "value": "30 to 35", "unit": "%"},
      {"measurement": "cellular death at effective doses", "setting": "[1]", "value": "didn’t induce a significant cellular death"},
      {"measurement": "inhibition at 10 µM", "setting": "ABL1", "value": "30 to 35", "unit": "%"},
      {"measurement": "level of p-c-Met in excised tumors", "setting": "[2]", "value": "significant decrease"},
      {"measurement": "average body weight difference between treatment and vehicle groups", "setting": "[3]", "value": "non-significant"},
      {"measurement": "levels of p-Akt, p-mTOR and p-FAK", "setting": "[4]", "value": "significant reductions"},
      {"measurement": "paxillin phosphorylation", "setting": "[4]", "value": "phosphorylation reduction"},
      {"measurement": "p-MAPK level", "setting": "[4]; compared to untreated cells", "value": "dose-dependent downregulation"},
      {"measurement": "inhibition at 10 µM", "setting": "ERBB2 (HER2)", "value": 23, "unit": "%"},
      {"measurement": "inhibition at 10 µM", "setting": "MST1R (RON)", "value": "30 to 35", "unit": "%"},
      {"measurement": "effect on p-Met (phosphorylated c-Met) level", "setting": "[5]", "value": "significant concentration-dependent downregulation"}
    ]}
  ]
}
